In ChEMBL document CHEMBL1130821 (Bioorg Med Chem Lett, 1998):
Starred links: 1 amine or outer side, 2 acyl side, 3 side chain; linkers in the order of their positions; H or OH if unused. Non-standard residues stand in square brackets, D forms with d. Residues, ends and D or L forms follow the SMILES beside them. X1 = O=C([C@@H]1C(Cc2ccccc2)CCN1[*:1])[*:2]; NMeF = CN[C@@H](Cc1ccccc1)C(=O)O

Legend:
CHO [1] = experiment: Compound was evaluated for the blockade of NKA-induced (neurokinin A) IPs hydrolysis in CHO cells; type: functional, cell-based; conditions: Cricetulus griseus, read-out: pA2 (converted)
How it was run: (§1)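 Intact CHO cells transfected with the human tachykinin NK-1 receptor. Antagonism of agonist-stimulated phosphoinositide (IP) hydrolysis is expressed as pA2, or as pKB where antagonism was uncompetitive.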

CHO [2] = experiment: Compound was evaluated for the blockade of [Pro]SP-induced IPs hydrolysis in CHO cells; type: functional, cell-based; conditions: Cricetulus griseus, read-out: pA2 (converted); how it was run: as §1
CHO [3] = experiment: Compound was evaluated for the blockade of [Pro]SP-induced cAMP formation in CHO cells; type: functional, cell-based; conditions: Cricetulus griseus, read-out: pA2 (converted)
How it was run: (§2)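 Intact CHO cells transfected with the human NK-1 receptor. Antagonist inhibition of agonist-stimulated cAMP formation is reported as pA2, or as pKB for uncompetitive antagonism.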

Substance-P receptor = Substance-P receptor (Homo sapiens, UniProt P25103); experiment: Compound was evaluated for affinity towards human tachykinin NK-1 receptor expressed in CHO cells; type: cell-based
CHO [4] = experiment: Compound was evaluated for the inhibition of IPs hydrolysis on intact CHO cells expressing the human tachykinin NK-1 receptor; type: functional, cell-based; conditions: Cricetulus griseus; how it was run: as §1
CHO [5] = experiment: Compound was evaluated for the inhibition of cAMP formation on intact CHO cells expressing the human tachykinin NK-1 receptor; type: functional, cell-based; conditions: Cricetulus griseus; how it was run: as §2

Chain of Substance-P receptor (P25103 whole entry): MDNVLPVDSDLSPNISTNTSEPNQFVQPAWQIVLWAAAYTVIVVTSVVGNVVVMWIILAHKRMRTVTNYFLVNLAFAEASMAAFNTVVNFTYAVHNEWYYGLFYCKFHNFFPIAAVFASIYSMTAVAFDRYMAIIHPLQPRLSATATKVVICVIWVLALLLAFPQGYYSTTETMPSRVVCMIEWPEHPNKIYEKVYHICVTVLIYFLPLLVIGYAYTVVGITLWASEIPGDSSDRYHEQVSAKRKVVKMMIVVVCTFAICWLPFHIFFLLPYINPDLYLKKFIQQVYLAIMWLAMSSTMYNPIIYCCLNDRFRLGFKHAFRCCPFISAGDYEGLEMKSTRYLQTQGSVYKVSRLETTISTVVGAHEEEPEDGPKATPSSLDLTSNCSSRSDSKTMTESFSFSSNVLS

Ki (Substance-P receptor) [nM]	SMILES	Kb (CHO [1]) [nM]	Kb (CHO [2]) [nM]	Kb (CHO [3]) [nM]	EC50 (CHO [4]) [nM]	EC50 (CHO [5]) [nM]
56	CC(C)C[C@@H](C(=O)N[C@@H](Cc1c[nH]c2ccccc12)C(N)=O)N1CC[C@@]2(CCCN2C(=O)[C@H](Cc2ccc(O)cc2)NC(=O)[C@H](Cc2ccccc2)NC(=O)[C@H](CCCCN)NC(=O)[C@H](CC(N)=O)NC(=O)[C@@H]2CCCN2C(=O)[C@H](CC(=O)O)NC(=O)[C@H](C)NC(=O)[C@@H]2CCC(=O)N2)C1=O	12.6	63.1	15.8	–	–
1.1	CSCC[C@H](NC(=O)[C@H](CC(C)C)NC(=O)[C@@H]1CCCN1C(=O)[C@H](Cc1ccccc1)NC(=O)[C@H](Cc1ccccc1)NC(=O)[C@H](CCC(N)=O)NC(=O)[C@H](CCC(N)=O)NC(=O)[C@@H]1CCCN1C(=O)[C@H](CCCCN)NC(=O)[C@@H]1CCCN1C(=O)[C@@H](N)CCCN=C(N)N)C(N)=O	–	–	–	1.2	10
110	CN(C(=O)[C@@H]1CCCN1C(=O)[C@H](Cc1ccccc1)NC(=O)[C@H](Cc1ccccc1)NC(=O)[C@H](CCC(N)=O)NC(=O)[C@H](CCC(N)=O)NC(=O)[C@@H]1CCCN1C(=O)[C@H](CCCCN)NC(=O)[C@@H]1CCCN1C(=O)[C@@H](N)CCCN=C(N)N)[C@@H](Cc1ccccc1)C(=O)N[C@@H](Cc1c[nH]c2ccccc12)C(N)=O (H-RPKPQQFFP[NMeF]W-NH2)	398	347	115	–	–
79	NCCCC[C@H](NC(=O)[C@@H]1CCCN1C(=O)[C@@H](N)CCCN=C(N)N)C(=O)N1CCC[C@H]1C(=O)N[C@@H](CCC(N)=O)C(=O)N[C@@H](CCC(N)=O)C(=O)N[C@@H](Cc1ccccc1)C(=O)N[C@@H](Cc1ccccc1)C(=O)N1CCC[C@H]1C(=O)N1CCC(Cc2ccccc2)[C@H]1C(=O)N[C@@H](Cc1c[nH]c2ccccc12)C(N)=O (some centres not stated) (H-RPKPQQFFP[X1]W-NH2)	10	25.1	18.2	–	–
–	CSCC[C@H](NC(=O)[C@H](CC(C)C)NC(=O)CNC(=O)[C@@H](NC(=O)[C@H](Cc1ccccc1)NC(=O)[C@H](CO)NC(=O)[C@H](CC(=O)O)NC(=O)[C@@H](NC(=O)[C@H](CCCCN)NC(=O)[C@@H](N)Cc1c[nH]cn1)[C@@H](C)O)C(C)C)C(N)=O [NEUROKININ A]	–	–	–	8	1240
